Bioassay records deposited in PubChem BioAssay by several laboratories.
Only some compounds are listed: those with a hit (about 9.2% of all), similar ones and a draw of the others.
Dynein transport: blocks dynein driven cargo transport along microtubules. actives 0.47% (n = 220,000). z-score, hits read low. 3617.4 mouse cells, GR-EGFP nuclear translocation imaging; test concentration mostly 20 µM; stimulated with dexamethasone, 1 µM; active compounds read low;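 active = plate z-score of nuclear minus cytoplasmic receptor signal below a set negative limit, without overly bright fluorescence or cell loss, cut at about -3.5 in these data, passing the limit was not always enough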;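 note: z-score of nuclear minus cytoplasmic ring GR-EGFP intensity difference per well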
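Schedule: 48 h induction, then 1 h compound, then 30 min agonist, 37 °C. Buffer or medium: tetracycline-free induction medium containing charcoal-stripped FBS. Reagent: 1.0 µM final dexamethasone stimulus. Evaluation: nuclear versus cytoplasmic GR-EGFP signal, averaged per well. Signal: high-content fluorescence imaging after fixation.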
L major viab: Leishmania major promastigote growth inhibition. Leishmania major promastigotes, resazurin fluorescence viability. inhibition, % at 10 µM. actives 9% (n = 200,000). AID 1063; in the data active = inhibition above about 50%;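 note: promastigotes grown with compound for 44 hours at 28 °C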
HCT116 PTEN-null: PTEN-deleted cell growth suppression; viability, % at 10 µM; AID 827; HCT116 PTEN-null viability, CellTiter-Glo, 60 h; active compounds read low; actives 1.2% (n = 140,000);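 active = viability at or below a set limit, 4 SD under the median of all tested compounds, cut at about 3.7% in these data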;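 note: PTEN knockout HCT116 line with beta catenin targeted HCT116 as companion control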
Autophagy HCS: alters autophagy in cells; MEF GFP-LC3 puncta imaging; test concentration mostly 10 µM; AID 463193; calls only at 10 µM (by protocol); actives 0.98% (n = 190,000);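 active = percentage of spot-positive cells more than 3 SD above its plate mean, without a fluorescence outlier flag or 80% toxicity; inconclusive = no clear call, values can overlap the other calls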;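 note: spot-positive cell cutoff set from DMSO-treated cells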
bCat KO growth: beta-catenin-lacking colon tumor cell growth suppression. HCT116 beta-catenin knockout viability, CellTiter-Glo, 60 h; active compounds read low. viability, % at 10 µM. actives 1.5% (n = 140,000). AID 818;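 active = viability at or under a set limit, the compound median less 4 SD, cut at about 6% in these data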;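 note: 0% = Hyamine 1622 control at 20 µM and 100% = untreated cell control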
Dynein inh conf: dynein cargo transport inhibition, confirmation; shares compounds with Dynein transport; 3617.4 GR-EGFP nuclear translocation imaging, dexamethasone-induced; calls only at 20 µM; actives 69% (n = 1,000);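 active = inhibition of receptor movement into the nucleus at or above a set limit in both runs, with normal cell brightness and cell count; inconclusive = limit reached in only one run, brightness and count normal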;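 note: dexamethasone at 1 µM final in well for 30 min; nuclear minus cytoplasmic GR-EGFP mean intensity difference in channel 2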
An asterisk follows results filed as active; i = inactive; ? = inconclusive; . = no result shown; + = active, no number.

SMILES	Dynein transport	L major viab	HCT116 PTEN-null	Autophagy HCS	bCat KO growth	Dynein inh conf
COc1ccc(/C=C/C(=O)c2cc(F)ccc2OC(=O)c2ccccc2OC)cc1OC	-3.9*	48	.	i	.	+
CCOC(=O)Cn1nnnc1C(C(C)C)N(Cc1cccs1)Cc1cc2cc(C)ccc2[nH]c1=O (stereo not drawn)	-0.11	26	43	i	61	.
O=S(=O)(N/N=C1\CC(c2ccccc2)Oc2ccccc21)c1ccccc1 (stereo not drawn)	1.1	30	85	i	87	.
CC(=O)N1CC2([N+](=O)[O-])CN(C(C)=O)CC([N+](=O)[O-])(C1)C2(C)C	0.14	-3	.	i	.	.
Cc1ccc(N2C(=O)CC(Sc3ncn[nH]3)C2=O)cc1C (stereo not drawn)	-6*	-4	106	i	87	i
Cc1ccc(S(=O)(=O)Nc2ccccc2C(N)=O)cc1	-0.23	-2	84	i	95	.
COC(=O)C(Cc1c[nH]c2ccccc12)N1CCS(=O)(=O)CC1 (stereo not drawn)	-0.43	-6	.	i	.	.
COc1ccc(C(=O)/C=C/C(=O)N(CC(=O)NC2CCCCC2)Cc2ccccc2OC)c(O)c1	-4.5*	49	.	i	.	+
C=CS(=O)(=O)c1sc(Cl)c(N2CCOCC2)c1[N+](=O)[O-]	-4.3*	-4	.	i	.	+
COC(=O)c1ccc(-n2c(C)cc(C(=O)CSc3ccc(NC(C)=O)cc3)c2C)cc1	0.021	31	92	i	94	.
CCn1c(CNc2ccc(C(=O)O)cc2)nc2ccccc21	0.89	-1	98	i	93	.
O=C(NCCCc1ccccc1)N1CCOCC1	-0.34	-2	.	i	.	.
C=C(C)c1cccc(C(C)(C)NC(=O)N2CCC(C(N)=O)CC2)c1	-0.16	-4	.	i	.	.
Cc1ccc(C(C[N+](=O)[O-])Sc2ccc(N)cc2)cc1 (stereo not drawn)	-6.7*	.	.	.	.	+
CC1=NN(c2ccccc2)C(=O)/C1=C\C=C\c1ccccc1	-5.3*	.	.	.	.	+
O=C(CCNc1ccc(Cl)cc1)c1cccs1	0.079	32	62	i	69	.
O=C(OCn1ncc(Br)c(Br)c1=O)c1ccc(F)cc1	-5.1*	100*	0.6*	i	0.8*	+
O=C(c1cccnc1)N1CCC(Oc2ccc(C(=O)N3CCCCO3)cc2)CC1	2.6	9	.	i	.	.
CC(=O)Nc1ccc(Nc2nnc(-c3ccc(C)c(S(=O)(=O)NCC4CCCO4)c3)c3ccccc23)cc1 (stereo not drawn)	-0.33	.	.	.	.	.
O=C(CCCCCn1c(=S)[nH]c2ccc(N3CCOCC3)cc2c1=O)NCc1cccc(Cl)c1	-0.11	-1	.	i	.	.
CC(=O)OCCCNc1cc(Sc2ccc(Cl)cc2)c2nonc2c1[N+](=O)[O-]	-4.8*	3	1.6*	i	1.5*	+
NC(=O)c1ccc(NC(=O)CSC2=Nc3ccccc3C3CC=NN23)cc1 (stereo not drawn)	-4.2*	17	89	i	82	i
Cc1ccc2nc(/C(C#N)=C\c3ccc(N4CCOCC4)o3)[nH]c2c1	-6.6	26	62	?	76	+
COc1ccc(NC(=O)Cn2nnc(C(=O)NCc3ccccc3)c2N)c(OC)c1	0.16	-2	.	i	.	.
CCCCNc1ccc2c3c(cccc13)C(=O)N(CCCC)C2=O	-6.1*	.	.	.	.	+
SMILES	Dynein transport	L major viab	HCT116 PTEN-null	Autophagy HCS	bCat KO growth	Dynein inh conf
O=C(NCc1ccc2c(c1)OCO2)c1ccc(CN2CCOCC2)cc1	1.9	3	98	i	105	.
CC1c2ccccc2N(NC(=O)Cc2ccccc2)C1C (stereo not drawn)	-0.061	.	.	.	.	.
Cc1ccc(CCSc2ccc(C(C)C)cc2)cn1	-0.9	-2	70	i	59	.
CCN1C/C(=C/c2ccc(N3CCOCC3)cc2)C(=O)/C(=C/c2ccc(N3CCOCC3)cc2)C1	-3.6	100*	1.9*	i	2.2*	+
Cc1cc(C)nc(/N=C(\N)Nc2cccc(OCc3ccccc3)c2)n1	-1.2	.	.	.	.	.
CC(c1ccccc1)C(CC(=O)O)C(=O)NC1CCCCC1 (stereo not drawn)	1.2	-5	80	i	109	.
Cc1oc(/C=N/NC(=O)CC2(C)OCCO2)cc1Br	0.65	-4	97	i	93	.
CC(C)CCCC(C)CCOC(=O)CN1CCCC1 (stereo not drawn)	-0.71	.	.	.	.	.
CCOC(=O)c1ccc(S(=O)(=O)N2CCN(C(C)=O)CC2)cc1	1.4	-3	.	i	.	.
Oc1ccc(C(=S)N2CCCCC2)cc1	-0.37	-1	95	i	96	.
CC1CCN(CC(=O)N2CC(=O)Nc3ccccc32)CC1	-0.95	-7	92	i	95	.
CC(C)COc1cc(=O)[nH]c(SCC(C)C)n1	-4.2*	2	111	i	95	i
O=C(c1ccccc1)N1CCN(CC(O)COCC2CC=CCC2)CC1 (stereo not drawn)	-0.77	45	94	i	96	.
CS(=O)(=O)c1sc2nc(-c3cccs3)cc(-c3ccccc3)c2c1N	-0.4	48	75	i	77	.
O=C(CCl)N(c1ccccc1)c1ccccc1	-4.5*	77*	.	i	.	+
C=C(C(=O)c1ccccc1)C(C(=C)C(=O)c1ccccc1)c1ccc(OC)cc1	-3.8*	.	.	.	.	+
Cc1cc(C)c[n+](-c2nc3ccccc3nc2[N-]S(=O)(=O)c2ccc(Cl)cc2)c1	-0.27	-6	81	i	88	.
CCn1c(=N)n(CC(=O)c2cccc([N+](=O)[O-])c2)c2ccccc21	3.4	16	99	i	93	.
CN(C)S(=O)(=O)c1cccc(NC(=O)COC(=O)c2cc(=O)c3ccccc3o2)c1	-0.092	.	.	.	.	.
CCOc1ccccc1/C=N/NC(=O)c1cccc(Cl)c1	-0.75	-10	103	i	100	.
Clc1ccc(CSCCc2ccncc2)cc1	-0.2	22	92	i	95	.
OCCOCCN1CCN(C(=S)Nc2ccccc2)CC1	-0.41	-2	.	i	.	.
CCOc1ccccc1OCCOCCN1CCN(Cc2ccccc2)CC1	0.39	15	.	i	.	.
CCc1cc(OCCCCNCc2ccccc2)ccc1Cl	-6.9*	99*	42	i	23	i
Cc1ccc(NC(=O)Cn2nnc3ccccc32)c(C)c1	0.15	-2	.	i	.	.
SMILES	Dynein transport	L major viab	HCT116 PTEN-null	Autophagy HCS	bCat KO growth	Dynein inh conf
N#C/C(C(=O)NCc1ccccc1)=C1/N=C(NC(=O)c2cccs2)c2ccccc21	1.1	3	81	i	86	.
CCN(Cc1ccc(OC)c(F)c1)C(=O)CCl	-4.3*	18	.	i	.	?
O=C1/C(=C/c2ccccc2[N+](=O)[O-])COc2ccccc21	-5.7*	100*	.	i	.	+
CCOC(=O)c1cn(-c2ccc(F)c(F)c2)c2c(F)c(F)c(F)c(F)c2c1=O	0.45	35	6	i	17	.
Cc1ccc(C2=NC3(CCCCC3)N=C2SCC(=O)Nc2ccc3c(c2)OCCO3)cc1	0.27	28	58	i	57	.
CS(=O)(=O)c1ncc(Cl)c(C(=O)Nc2ccc3ccccc3c2)n1	-4.2*	-3	.	i	.	+
